The values below come from ChEMBL document CHEMBL1138117, “Hybrid antibacterials. DNA polymerase-topoisomerase inhibitors” (J Med Chem, 2006).

The test system of data set [1] is Mus musculus. Put plainly: Effect on survival of mice infected with Enterococcus faecalis 29212 at 50 mg/kg, 15 min post injection. The format is functional, Swiss Webster. The method in brief:
(§1)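 Male Swiss-Webster mice were infected ip with the organism grown in brain-heart infusion broth at 37 °C to log phase and washed. It was given in 0.5 mL broth with 5% mucin; CFU were estimated from OD600. Groups of 5 or 10 received iv tail-vein doses in DCP vehicle at 5 mL/kg. Survivors were counted at 72 h.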

The test system of data set [2] is Mus musculus. The data set can be described thus: Effect on survival of mice infected with Enterococcus faecalis 29212 at 25 mg/kg, 15 min post injection. The format is functional, Swiss Webster. The method in brief: as §1
The test system of data set [3] is Mus musculus. The data set can be described thus: Effect on survival of mice after ip infection with Vancomycin resistant Enterococcus faecium VRE 700802 at 100 mg/kg, 15 min post injection. The format is functional, Swiss Webster. Conditions: route intraperitoneal. The method in brief: as §1
Data set [4] relates to Mus musculus. Put plainly: Effect on survival of mice after ip infection with Vancomycin resistant Enterococcus faecium VRE 700802 at 50 mg/kg twice at 15 and 195 min post injection. Type of data set: functional, Swiss Webster. Conditions: route intraperitoneal.
In a further data set the test system is Enterococcus faecalis. The data set can be described thus: Antibacterial activity against Enterococcus faecalis 29212. The format is functional.
Data set [5] deals with DNA gyrase (Bacillus subtilis). The data set can be described thus: Inhibition of Bacillus subtilis gyrase activity.
The subject of data set [6] is Staphylococcus aureus. The data set can be described thus: Antibacterial activity against methicillin resistant Staphylococcus aureus MRSA 1094. Type of data set: functional.
Another data set concerns Escherichia coli. The data set can be described thus: Antibacterial activity against Escherichia coli J53. The format is functional.
The subject of data set [7] is Mus musculus. The data set can be described thus: Effect on survival of mice infected with Enterococcus faecalis 29212 at 25 mg/kg twice at 15 and 135 min post injection. The format is functional, Swiss Webster. The method, boiled down: as §1
Data set [8] has as its system Mus musculus. Put plainly: Effect on survival of mice after ip infection with Vancomycin resistant Enterococcus faecium VRE 700802 at 75 mg/kg twice at 15 and 135 min post injection. Conditions: route intraperitoneal. Type of data set: functional, Swiss Webster.
In data set [9] the test system is Mus musculus. Put plainly: Effect on survival of mice infected with methicillin resistant Staphylococcus aureus 1094 at 50 mg/kg twice at 15 and 135 min post injection. The format is functional, Swiss Webster. The method in brief:
(§2)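 Male Swiss-Webster mice were infected ip with 1×10⁷ CFU of log-phase MRSA 1094, grown in brain-heart infusion broth and given in 0.5 mL broth with 5% mucin. Doses in DCP vehicle were given iv by tail vein at 5 mL/kg. Survivors per treated group were counted at 72 h post-infection.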

The subject of data set [10] is Mus musculus. Put plainly: Effect on survival of mice after ip infection with Vancomycin resistant Enterococcus faecium VRE 700802 at 50 mg/kg twice at 15 and 135 min post injection. Type of data set: functional, Swiss Webster. The method, boiled down:
as §1

Data set [11] concerns Mus musculus. The data set can be described thus: Effect on survival of mice infected with methicillin resistant Staphylococcus aureus 1094 at 25 mg/kg twice at 15 and 135 min post injection. The format is functional, Swiss Webster. The method in brief:
as §2

In data set [12] the test system is Mus musculus. Put plainly: Effect on survival of mice infected with Enterococcus faecalis 29212 at 50 mg/kg twice at 15 and 135 min post injection. The format is functional, Swiss Webster. The method, boiled down:
as §1

The subject of data set [13] is Mus musculus. Put plainly: Effect on survival of mice after ip infection with Staphylococcus aureus Smith. Type of data set: functional. The method, boiled down:
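Male Swiss-Webster mice (20–24 g) were given 10⁸ CFU of log-phase S. aureus Smith ip, grown in LB at 37 °C and washed in cold broth. A single iv tail-vein dose was given in DCP vehicle (10% DMA, 10% Cremophor EL in PBS, pH 9.5; 5 mL/kg) 15 min post-infection. Survival was scored at 72 h and ED50 derived.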

The test system of data set [14] is Mus musculus. The data set can be described thus: Effect on survival of mice after ip infection with Vancomycin resistant Enterococcus faecium VRE 700802 at 75 mg/kg twice at 15 and 195 min post injection. The format is functional, Swiss Webster. Conditions: route intraperitoneal. The method in brief: as §1
Data set [15] concerns Enterococcus faecium. Put plainly: Antibacterial activity against Enterococcus faecium 19434. Type of data set: functional.
Data set [16] concerns Mus musculus. Put plainly: Effect on survival of mice infected with Enterococcus faecalis 29212 at 75 mg/kg, 15 min post injection. Type of data set: functional, Swiss Webster. The method, boiled down:
as §1

Data set [17] concerns Mus musculus. The data set can be described thus: Effect on survival of mice infected with methicillin resistant Staphylococcus aureus 1094 at 75 mg/kg twice at 15 and 135 min post injection. The format is functional, Swiss Webster. The method, boiled down: as §2
For data set [18], the system named is Enterococcus faecium. The data set can be described thus: Antibacterial activity against Vancomycin resistant Enterococcus faecium VRE 700802. The format is functional.
In data set [19] the target is DNA polymerase III PolC-type (Bacillus subtilis (strain 168), UniProt P13267). The data set can be described thus: Binding affinity to Bacillus subtilis DNA polymerase3C. The method in brief: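 Homogeneous recombinant B. subtilis pol IIIC was assayed in 96-well format on activated calf thymus DNA. Apparent Ki values were determined in a truncated assay lacking the competitor dGTP.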

Data set [20] deals with Staphylococcus aureus. Put plainly: Antibacterial activity against Staphylococcus aureus 25293. Type of data set: functional.
A short description of data set [21]: Plasma concentration after 6 hrs in mice administered with 100 mg/kg, iv. Type of data set: ADME, organism-based. Set-up: dose 100 mg/kg, route intravenous. Conditions: Swiss Webster, mouse. The method, boiled down: (§3)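 Male Swiss-Webster mice (20–24 g) got a single 100 mg/kg iv tail-vein bolus at 5 mL/kg in DCP vehicle (10% N,N-dimethylacetamide, 10% Cremophor EL in PBS, pH 9.5). Blood was taken from groups of 3 at various times. Plasma was quantified by C18 HPLC with MeCN:H₂O:NEt₃:AcOH (25:74.7:0.2:0.1), 1 mL/min, detection at 282 nm, against a spiked-plasma standard curve linear over 1–40 μg/mL.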

Data set [22] in a line: Cmax in mice at 100 mg/kg, iv. Conditions: Swiss Webster, mouse, in vivo. The arrangement: dose 100 mg/kg, route intravenous. Type of data set: ADME, organism-based. The method in brief:
as §3

Data set [23] is described as follows: Tmax in mice at 100 mg/kg, iv. Conditions: Swiss Webster, mouse, in vivo. The format is ADME, organism-based. Set-up: dose 100 mg/kg, route intravenous. The method, boiled down: as §3
In data set [24] the target is DNA topoisomerase IV (Bacillus subtilis). Put plainly: Inhibition of Bacillus subtilis topoisomerase IV activity.
Another data set relates to Bacillus subtilis. Put plainly: Antibacterial activity against Bacillus subtilis BD54. The format is functional.
In data set [25] the test system is Staphylococcus aureus. The data set can be described thus: Antibacterial activity against Staphylococcus aureus smith. Type of data set: functional.

Values after ≈ are worked out from the molar mass of the structure shown.

Chain of DNA polymerase III PolC-type (P13267 whole entry, the tested form may be a part): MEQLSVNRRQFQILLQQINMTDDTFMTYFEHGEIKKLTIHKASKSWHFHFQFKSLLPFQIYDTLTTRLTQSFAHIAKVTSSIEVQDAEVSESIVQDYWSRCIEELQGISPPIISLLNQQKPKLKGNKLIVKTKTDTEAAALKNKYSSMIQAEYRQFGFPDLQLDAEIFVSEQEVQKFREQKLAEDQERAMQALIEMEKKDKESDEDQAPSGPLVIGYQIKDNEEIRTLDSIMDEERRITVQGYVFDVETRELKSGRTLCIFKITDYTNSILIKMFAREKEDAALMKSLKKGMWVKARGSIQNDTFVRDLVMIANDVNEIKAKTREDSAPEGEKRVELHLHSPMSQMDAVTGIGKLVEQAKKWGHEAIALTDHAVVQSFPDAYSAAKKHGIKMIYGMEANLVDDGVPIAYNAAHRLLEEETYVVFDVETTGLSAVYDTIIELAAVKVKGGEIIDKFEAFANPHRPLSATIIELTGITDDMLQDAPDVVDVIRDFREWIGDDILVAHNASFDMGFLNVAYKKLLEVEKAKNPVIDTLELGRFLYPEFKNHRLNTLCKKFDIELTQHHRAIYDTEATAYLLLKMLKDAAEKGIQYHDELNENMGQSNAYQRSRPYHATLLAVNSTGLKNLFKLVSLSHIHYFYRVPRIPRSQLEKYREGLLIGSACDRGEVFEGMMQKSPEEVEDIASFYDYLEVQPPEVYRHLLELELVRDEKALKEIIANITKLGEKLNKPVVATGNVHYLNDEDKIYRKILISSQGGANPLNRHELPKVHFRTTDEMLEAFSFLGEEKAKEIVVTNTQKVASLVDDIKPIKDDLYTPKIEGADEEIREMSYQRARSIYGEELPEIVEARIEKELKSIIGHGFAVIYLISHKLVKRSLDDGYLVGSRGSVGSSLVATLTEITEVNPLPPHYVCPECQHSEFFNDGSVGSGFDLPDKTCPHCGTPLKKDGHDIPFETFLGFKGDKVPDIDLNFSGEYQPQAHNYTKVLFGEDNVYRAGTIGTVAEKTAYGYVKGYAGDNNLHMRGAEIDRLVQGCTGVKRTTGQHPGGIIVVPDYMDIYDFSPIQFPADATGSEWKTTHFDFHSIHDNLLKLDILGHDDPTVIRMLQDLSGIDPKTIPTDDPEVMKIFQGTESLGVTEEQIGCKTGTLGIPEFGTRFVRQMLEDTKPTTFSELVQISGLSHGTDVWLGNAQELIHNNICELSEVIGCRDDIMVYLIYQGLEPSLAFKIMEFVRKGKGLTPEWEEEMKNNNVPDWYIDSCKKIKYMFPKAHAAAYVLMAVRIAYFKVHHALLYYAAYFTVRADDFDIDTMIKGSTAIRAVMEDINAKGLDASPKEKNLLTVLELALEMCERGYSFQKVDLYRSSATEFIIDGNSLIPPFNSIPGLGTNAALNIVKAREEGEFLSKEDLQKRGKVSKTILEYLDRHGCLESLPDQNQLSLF

For `CCc1cc(Nc2cc(=O)n(CCCCN3CCN(c4c(F)cc5c(=O)c(C(=O)O)cn(C6CC6)c5c4F)CC3C)c(=O)[nH]2)ccc1C` (configuration not stated), the Activity was 40% with Mus musculus [1]; 13% in the data set with Mus musculus [2]; 10% in the data set on Mus musculus [3]; 0% with Mus musculus [4]; 40% in the data set with Mus musculus [7]; 0% with Mus musculus [8]. Besides, the Activity in the data set on Mus musculus [9] worked out at 0%; in the data set with Mus musculus [10] it was 10%; with Mus musculus [11] it was 5%; with Mus musculus [12], 80%; with Mus musculus [14] it was 45%; with Mus musculus [16], 80%. This compound displayed an Activity in the data set with Mus musculus [17] of 55%. The MIC came to 1.25 µg/mL (≈ 1.89 µM) against Enterococcus faecalis; 1.25 µg/mL (≈ 1.89 µM) in the data set with Staphylococcus aureus [6]; 5 µg/mL (≈ 7.54 µM) in the data set with Escherichia coli; 1.25 µg/mL (≈ 1.89 µM) with Enterococcus faecium [15]; 0.625 µg/mL (≈ 0.943 µM) against Enterococcus faecium [18]. The compound also came in with an IC50 in [5] of 21.7 µg/mL (≈ 32.7 µM). In the data set on Mus musculus [13], the ED50 was 15 mg/kg.

Regarding `CCc1cc(Nc2cc(=O)n(CCCCN3CCN(c4c(F)cc5c(=O)c(C(=O)O)cn(C6CC6)c5c4F)C[C@H]3C)c(=O)[nH]2)ccc1C`, the MIC in the data set with Enterococcus faecalis is 1.25 µg/mL (≈ 1.89 µM); with Staphylococcus aureus [6], 1.25 µg/mL (≈ 1.89 µM); against Escherichia coli it was 5 µg/mL (≈ 7.54 µM); against Enterococcus faecium [15] it was 2.5 µg/mL (≈ 3.77 µM); in the data set with Enterococcus faecium [18], 1.25 µg/mL (≈ 1.89 µM). Further, the 50% inhibitory concentration (IC50) in data set [5] came out at 11.7 µg/mL (≈ 17.7 µM). For the same compound, the inhibition constant (Ki) in data set [19] (read-out: Ki) stood at 7 nM. In the data set with Mus musculus [13], the ED50 is 20 mg/kg.

As for `CCc1cc(Nc2cc(=O)n(CCCCN3CCN(c4c(F)cc5c(=O)c(C(=O)O)cn(C6CC6)c5c4F)C[C@@H]3C)c(=O)[nH]2)ccc1C`, the minimum inhibitory concentration (MIC) was determined as 0.625 µg/mL (≈ 0.943 µM) against Staphylococcus aureus [20]; 1.25 µg/mL (≈ 1.89 µM) in the data set on Enterococcus faecalis; 20 µg/mL (≈ 30.2 µM) with Escherichia coli; 1.25 µg/mL (≈ 1.89 µM) in the data set with Enterococcus faecium [15]; 0.625 µg/mL (≈ 0.943 µM) against Enterococcus faecium [18]. Further, in [5], the IC50 was found to be 9.2 µg/mL (≈ 13.9 µM). Further, the Ki in [19] (read-out: Ki) came out at 4 nM. For the same compound, the ED50 in the data set with Mus musculus [13] was 15 mg/kg.

`CCc1cc(Nc2cc(=O)n(CCCCN3CCN(c4cc5c(cc4F)c(=O)c(C(=O)O)cn5C4CC4)CC3)c(=O)[nH]2)ccc1C` came in with a concentration at 6 h in data set [21] of 0.62 µg/mL. For the same compound, the highest level in data set [22] (Cmax) was 213 µg/mL. Moreover, the MIC against Enterococcus faecalis is 0.625 µg/mL (≈ 0.991 µM); in the data set on Staphylococcus aureus [6], 2.5 µg/mL (≈ 3.96 µM); with Escherichia coli, more than 40 µg/mL; against Mus musculus [13], 0.41 µg/mL (≈ 0.65 µM); in the data set on Enterococcus faecium [15] it was 1.25 µg/mL (≈ 1.98 µM); in the data set with Enterococcus faecium [18], 0.625 µg/mL (≈ 0.991 µM). Besides, the IC50 in [5] worked out at 28.4 µg/mL (≈ 45 µM); in [24], 22.9 µg/mL (≈ 36.3 µM). Further, the Tmax in [23] is 5 min.

`C[C@@H]1CN(c2c(F)c(N)c3c(=O)c(C(=O)O)cn(C4CC4)c3c2F)C[C@H](C)N1` [SPARFLOXACIN]: the MIC is less than 0.078 µg/mL against Staphylococcus aureus [20]; 5 µg/mL (≈ 12.7 µM) against Enterococcus faecalis; less than 0.078 µg/mL with Bacillus subtilis; 10 µg/mL (≈ 25.5 µM) in the data set on Staphylococcus aureus [6]; less than 0.078 µg/mL against Escherichia coli; 1.25 µg/mL (≈ 3.19 µM) against Enterococcus faecium [15]. Moreover, the MIC is less than 0.078 µg/mL in the data set with Staphylococcus aureus [25] and 80 µg/mL (≈ 204 µM) in the data set with Enterococcus faecium [18]. This compound displayed an IC50 in data set [5] of 0.4 µg/mL (≈ 1.02 µM). The Ki entry in data set [19] is reported as “Not Active”.

In general, MIC refers to the smallest concentration in the dilution series that meets the test's criterion for growth inhibition. For orientation: IC50 means the midpoint of a concentration-inhibition curve. A word on the ED50: it is the midpoint of the dose-response relation. A higher ED50 goes with weaker potency. Broadly, the Ki is the dissociation constant of the complex between target and ligand, obtained from inhibition or displacement. A word on the Cmax: it is the peak of the concentration-time curve. Broadly, the Tmax is the time from dosing to the highest level.
